H9c2 protect – myocardial damage modulation in H9c2 cells; AID 588492; protection from H2O2 cell death, % at 20 µM; H9c2 cardiomyocytes, H2O2 injury protection, ATPLite, 2 h; 360,000 tested, 0.63% active;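 active = compounds giving at least 50% protection of heart cells from peroxide-induced death in the single-dose screen, raw or plate-pattern-corrected value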;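 also: 0% = DMSO wells with peroxide and 100% = DMSO wells without peroxide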
GASC-1 inh – blocks human GASC-1 demethylase activity; Q9H3R0; GST-JMJD2C(1-420) H3K9me3 demethylation, DELFIA europium; inhibition, % at 2.35 µM; 330,000 tested, 0.069% active;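 active = more than half of a compound's replicate wells show inhibition beyond 50%, single wells judged on their own value; inconclusive = some, but no more than half, of replicates pass 50% inhibition; inactive = no replicate passes 50% inhibition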;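 also: signal counts dimethyl H3K9 product captured on neutravidin plate; 0% = median of DMSO wells and 100% = 0.3 times that DMSO median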
T cruzi inh – T. cruzi replication inhibition | T. cruzi beta-gal in NIH3T3, luminescence, 90 h | inhibition, % (no concentration beside the values) | 300,000 tested, 1.4% active | AID 1885;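 active = mean inhibition across valid replicates above about 55%, limit read from the data; inconclusive = mean below that limit but half or more replicates reach it; inactive = mean below it, under half of replicates reach it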;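 also: signal also drops with host cell toxicity which is not excluded here; 0% = plate median of DMSO wells and 100% = zero luminescence signal; higher percent means less beta-gal luminescence so fewer parasites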
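Material: NIH/3T3 host cells with β-galactosidase reporter T. cruzi; Input: 5,000 host fibroblasts per well; Medium: DMEM, 2% fetal bovine serum; Compound: 50 nL DMSO compound solution per well; Schedule: 3 h host attachment, then at least 90 h co-culture; Detection: luminescent β-galactosidase signal after 60 min lysis.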
CTSL1 counter – blocks F. hepatica cathepsin L1 in PFM18AAP counter-screen | recombinant F. hepatica cathepsin L1, Z-Leu-Arg-MCA fluorescence | inhibition, % at 5.96 µM | 300,000 tested, 0.49% active | AID 1906;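 active = inhibition above the mean of all tested compounds plus 3 SD, set per screening campaign, cut at about 17% in these data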;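 also: 0% = plate median of test compound wells and 100% = 1 µM Z-Phe-Ala-diazomethylketone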
PP5 inh – PP5 (human) phosphatase inhibition | P53041 | purified PP5c, OMFP substrate fluorescence | inhibition, % at 6.7 µM | 320,000 tested, 0.18% active | AID 1987;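 active = inhibition above the campaign's mean inhibition across all tested compounds plus 3 SD, cut at about 9.5% in these data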;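 also: 0% = DMSO only and 100% = 100 µM cantharidin control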
p-CIP stab down – compounds decreasing mouse p/CIP protein stability; 290,000 tested, 0.01% active; Q05BA5; F442A p/CIP-EGFP cells, EGFP fluorescence, 16 h; decrease of EGFP signal, % at 10 µM;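 active = EGFP signal decrease of at least 30% at 10 µM or well 3 SD below plate mean, unless failing retest; inactive = the rest, including hits failing retest or dose response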
PP5 inh confirm – PP5 (human) inhibition, confirmation; Purified PP5, fluorogenic phosphatase substrate, fluorescence; shares compounds with PP5 inh; inhibition, % at 6.7 µM; 460 tested, 22% active; AID 2331; in the data active = inhibition above about 9.5%
PP1 inh counter – inhibits human PP1 phosphatase in PP5 counter-screen; 460 tested, 4% active; shares compounds with PP5 inh; PP1 enzyme, fluorescent phosphatase substrate; AID 2355; inhibition, % at 6.7 µM; in the data active = inhibition above about 16%
Target sequence (P62136 whole entry, looked up): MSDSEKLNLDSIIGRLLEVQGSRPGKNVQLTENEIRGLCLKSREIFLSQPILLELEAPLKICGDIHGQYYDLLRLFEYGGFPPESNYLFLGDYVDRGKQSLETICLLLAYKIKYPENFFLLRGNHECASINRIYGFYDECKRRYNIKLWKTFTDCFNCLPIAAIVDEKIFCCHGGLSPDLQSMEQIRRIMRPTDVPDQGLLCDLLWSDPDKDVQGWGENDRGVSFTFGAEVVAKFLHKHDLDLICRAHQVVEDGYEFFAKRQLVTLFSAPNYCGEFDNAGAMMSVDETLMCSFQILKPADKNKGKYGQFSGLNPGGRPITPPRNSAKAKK
Starred values were filed as active, the others as inactive; ? = inconclusive; / = no result given; ! = repeats disagree. An excerpt weighted towards active compounds, which were near 2.4% of everything screened.

SMILES	H9c2 protect	GASC-1 inh	T cruzi inh	CTSL1 counter	PP5 inh	p-CIP stab down	others
c1ccc(N2C3C4CC(C5CCCC54)C32)cc1 (stereo not given)	-9	/	/	/	/	/
Cn1c(NN=O)nc2ccccc21	6	-1	55*	-2	3	0
CN1C(=O)C(Cc2cccc3ccccc23)C(=O)N(C)C1=O	1	4	-15	-2	0	-5
CC(C)(C)C(=O)OC[N+](C)(C)CCOC(=O)C(O)(c1ccccc1)C1CCCC1 (stereo not given)	1	-2	4	0	0	-7
C[C@]12CCC3C(CC[C@H]4C[C@H](O)CC[C@]34C)C1C[C@@H](O)[C@@H]2O (stereo not given in full)	-2	6	/	/	/	/
CCCCn1c(O)c(C(C)=NCCCN(C)C)c(=O)[nH]c1=O	10	1	45	4	1	-3
CCOC(=O)c1ccc(NC(=O)C2C3C=CC(O3)C2C(=O)O)cc1 (stereo not given)	/	1	-5	1	28*	-9	PP5 inh confirm=-3;PP1 inh counter=2
CNC(=O)Oc1cc2c(cc1C(C)(C)C)CCC2	-3	/	/	/	/	/
C/C=C(\C)C(=O)OC1C(C)=C2C(C1OC(=O)CCCCC)C(C)(OC(C)=O)CC(OC(=O)CCC)C1(O)C2OC(=O)C1(C)O (stereo not given)	/	9	10	9	11*	-20	PP5 inh confirm=11*;PP1 inh counter=11
Cc1[nH]n(-c2ccccc2)c(=O)c1C(c1ccc([N+](=O)[O-])cc1)c1c(C)[nH]n(-c2ccccc2)c1=O	-22	?	-9	-5	9.9*	6	PP5 inh confirm=16*;PP1 inh counter=9
O=[N+]([O-])c1ccc(C(c2ccc([N+](=O)[O-])cc2)c2ccc([N+](=O)[O-])cc2)cc1	-9	/	/	/	/	/
COc1cccc2c1cc([N+](=O)[O-])c1c(C(=O)O)cc3c(c12)OCO3	-4	/	/	/	/	/
CCC1(c2ccccc2)C(=O)N(C)C(=O)N(C)C1=O	4	19	-7	0	3	-7
CN(C)C(=O)CSc1nnc([C@@H](N)Cc2ccccc2)o1	-2	-40	-4	33*	0	-23
CCOc1ccc2[nH]c(=O)c(CN(CCO)C3(c4nnnn4C4CCCCC4)CCCCC3)cc2c1	78*	7	4	0	1	-10
CN1CCN(c2ccc(C=O)cc2)CC1	3	59*	16	3	-3	-14
C/C=C(\C)C(=O)N[C@@H](c1ccccc1)[C@@H](O)C(=O)O[C@H]1C[C@@]2(O)[C@@H](OC(=O)c3ccccc3)C3[C@](C)(C(=O)[C@H](OC(C)=O)C(=C1C)C2(C)C)[C@H](O)C[C@H]1OC[C@@]31OC(C)=O (stereo not given in full)	-3	?	56*	3	3	8
CCc1cc2c(cc1-c1csc(C/C(N)=N/O)n1)C(C)(C)CCC2(C)C	-7	/	/	/	/	/
COC(=O)C1C(C(=O)O)C2(Cl)C(Cl)=C(Cl)C1(Cl)C2(Cl)Cl (stereo not given)	2	/	/	/	/	/
COc1ccccc1-n1c(O)c(/C=N/N2CCCCC2)c(=O)n(-c2ccccc2OC)c1=S	-3	-6	-1	1	-2	-11
CNC(=O)O/N=C(\C)Cc1nnn(-c2cc(C)on2)n1	4	-2	-4	3	2	0
CCCC(CCC)C(=O)OC[N+](C)(C)CCOC(=O)C(O)(c1ccccc1)C1CCCC1 (stereo not given)	-4	1	55*	-2	4	-4
CCc1nn(CC(=O)N2CCC3(CC2)OCCO3)c(=O)c2cc3ccccc3n12	10	2	0	-3	3	17
CCCCn1c(O)c(C(C)=NCCCN(CC)CC)c(=O)[nH]c1=O	8	1	58*	0	0	-10
CN1CCCCC1Cc1ccccc1 (stereo not given)	1	/	/	/	/	/
O=C1NC(=O)C(C(CC(=O)c2ccccc2)c2ccccc2)C(=O)N1 (stereo not given)	-2	53*	-6	-3	0	-7
CN1C(=O)C(Cc2ccc(OCc3ccccc3)cc2)C(=O)N(C)C1=O	-2	50*	-1	1	1	1
O=C1CN=C(c2ccccc2)c2ccccc2N1Cc1ccc(C(F)(F)F)cc1	-10	-34	39	4	13*	-12	PP5 inh confirm=-1;PP1 inh counter=0
COc1ccc(CNCCc2c(C)[nH]c3ccc(OC(F)(F)F)cc23)c(OC)c1	-19	3	59*	-4	2	-26
